Assays:
Type in all cases: functional, cell-based
[1] = Cytotoxicity against human MEL28 cells after 4 days; details: SK-MEL-28, 96 h
Outline: (§1)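 Cells seeded at 2 × 10⁴/well in MEM with 10% FCS containing the compound at different concentrations. Incubated 4 days at 37 °C under 10% CO₂ and 98% humidity. Drug-free control wells were counted daily to confirm exponential growth. Read-out was crystal violet staining, then inhibition estimated by comparison with controls.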

P388 = test: Cytotoxicity against mouse P388 cells after 4 days; details: P388, 96 h
Outline: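 Murine leukaemia cells seeded at 1 × 10⁴/well in MEM with 10% FCS containing the compound at different concentrations. Incubated 4 days at 37 °C under 10% CO₂ and 98% humidity, with drug-free controls counted daily to confirm exponential growth. Inhibition judged by inverted microscopy against controls, with no staining.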

A549 = test: Cytotoxicity against human A549 cells after 4 days; details: A549, 96 h; outline: as §1
HT-29 = test: Cytotoxicity against human HT29 cells after 4 days; details: HT-29, 96 h; outline: as §1

Question: Which IC50 [1] does the source give for `COc1cc([C@@H]2c3cc4c(cc3C=C(C=O)[C@H]2CO)OCO4)cc(OC)c1OC` here?
Answer: The IC50 was 250 nM.

Question: Which IC50 [1] does the source give for `COC(=O)[C@@H]1C(C(=O)Nc2ccc(C)cc2)=Cc2cc3c(cc2[C@H]1c1cc(OC)c(OC)c(OC)c1)OCO3` here?
Answer: Its IC50 is 1900 nM.

Question: What about the IC50 (P388) of the same compound?
Answer: Its IC50 is 1900 nM.

Question: And the IC50 (A549)?
Answer: The IC50 was 1900 nM.

Question: What about the IC50 (HT-29) of the same compound?
Answer: Its IC50 is 1900 nM.

Question: Which IC50 [1] does the source give for `COC(=O)[C@@H]1C(C(=O)OC(C)=O)=Cc2cc3c(cc2[C@H]1c1cc(OC)c(OC)c(OC)c1)OCO3` here?
Answer: Its IC50 is 10000 nM.

Question: And the IC50 (P388)?
Answer: Its IC50 is 10000 nM.

Question: And the IC50 (A549)?
Answer: The IC50 was 10000 nM.

Question: And the IC50 (HT-29)?
Answer: The IC50 was 10000 nM.

Question: Which results are given for `COc1cc(-c2c3c(cc4cc5c(cc24)OCO5)C(=O)N(CCO)C3=O)cc(OC)c1OC`?
Answer: IC50 (P388): 2200 nM; IC50 (A549): 2200 nM; IC50 (HT-29): 2200 nM

Question: With `CCCCCCNC(=O)c1cc2cc3c(cc2c(-c2cc(OC)c(OC)c(OC)c2)c1C(=O)NCCCCCC)OCO3` as the compound, how does the IC50 (P388) read?
Answer: Its IC50 is 2000 nM.

Question: And the IC50 (A549)?
Answer: The IC50 was 2000 nM.

Question: And the IC50 (HT-29)?
Answer: The IC50 was 2000 nM.

Question: For `COc1cc([C@@H]2c3cc4c(cc3[C@H](O)[C@H]3COC(=O)[C@H]23)OCO4)cc(OC)c1OC` [PODOFILOX], which IC50 (HT-29) is on record?
Answer: The IC50 was 12 nM.

Question: For `COC(=O)[C@@H]1C(C#N)=Cc2cc3c(cc2[C@H]1c1cc(OC)c(OC)c(OC)c1)OCO3`, which IC50 [1] is on record?
Answer: The IC50 was 2400 nM.

Question: What about the IC50 (A549) of the same compound?
Answer: The IC50 was 2400 nM.

Question: What about the IC50 (HT-29) of the same compound?
Answer: The IC50 was 2400 nM.

Question: For `COC(=O)[C@@H]1C(C(=O)Nc2ccccc2)=Cc2cc3c(cc2[C@H]1c1cc(OC)c(OC)c(OC)c1)OCO3`, which IC50 (P388) is on record?
Answer: The IC50 was 1900 nM.

Question: And the IC50 (A549)?
Answer: The IC50 was 1900 nM.

Question: What about the IC50 (HT-29) of the same compound?
Answer: The IC50 was 1900 nM.

Question: Which IC50 (P388) does the source give for `COc1cc([C@H]2C3=C(Cc4cc5c(cc42)OCO5)C(O)OC3=O)cc(OC)c1OC` (stereo partly drawn) here?
Answer: The IC50 was 1200 nM.

Question: And the IC50 (A549)?
Answer: Its IC50 is 1200 nM.

Question: And the IC50 (HT-29)?
Answer: The IC50 was 1200 nM.

Question: For `COc1cc([C@@H]2c3cc4c(cc3C=C(C(=O)O)[C@H]2C(=O)O)OCO4)cc(OC)c1OC`, which IC50 [1] is on record?
Answer: Its IC50 is over 20000 nM.

Question: What about the IC50 (P388) of the same compound?
Answer: Its IC50 is over 20000 nM.

Question: What about the IC50 (A549) of the same compound?
Answer: The IC50 was over 20000 nM.

Question: What about the IC50 (HT-29) of the same compound?
Answer: Its IC50 is over 20000 nM.

Question: With `COC(=O)[C@@H]1C(C(=O)O)=Cc2cc3c(cc2[C@H]1c1cc(OC)c(OC)c(OC)c1)OCO3` as the compound, how does the IC50 [1] read?
Answer: The IC50 was over 20000 nM.

Question: What about the IC50 (P388) of the same compound?
Answer: The IC50 was over 20000 nM.

Question: What about the IC50 (A549) of the same compound?
Answer: Its IC50 is over 20000 nM.

Question: And the IC50 (HT-29)?
Answer: Its IC50 is over 20000 nM.

Question: What does the source list for `COC(=O)[C@@H]1C(C(=O)Nc2cc(OC)c(OC)c(OC)c2)=Cc2cc3c(cc2[C@H]1c1cc(OC)c(OC)c(OC)c1)OCO3`?
Answer: IC50 (P388): 1700 nM; IC50 (A549): 1700 nM; IC50 (HT-29): 1700 nM

Question: Which IC50 [1] does the source give for `COc1cc([C@@H]2c3cc4c(cc3C=C3C(=O)OC(=O)[C@H]32)OCO4)cc(OC)c1OC` here?
Answer: The IC50 was 12000 nM.

Question: And the IC50 (P388)?
Answer: The IC50 was 12000 nM.

Question: And the IC50 (A549)?
Answer: The IC50 was 12000 nM.

Question: And the IC50 (HT-29)?
Answer: Its IC50 is 12000 nM.

Question: Which IC50 [1] does the source give for `COc1cc([C@@H]2c3cc4c(cc3C=C3C(=O)OC[C@H]32)OCO4)cc(OC)c1OC` here?
Answer: Its IC50 is over 20000 nM.

Question: And the IC50 (P388)?
Answer: The IC50 was over 20000 nM.

Question: What about the IC50 (A549) of the same compound?
Answer: The IC50 was over 20000 nM.

Question: What about the IC50 (HT-29) of the same compound?
Answer: Its IC50 is over 20000 nM.

Question: For `COC(=O)[C@@H]1C(/C=N/O)=Cc2cc3c(cc2[C@H]1c1cc(OC)c(OC)c(OC)c1)OCO3`, which IC50 [1] is on record?
Answer: Its IC50 is 2300 nM.

Question: Which IC50 [1] does the source give for `COC(=O)[C@@H]1C(C=O)=Cc2cc3c(cc2[C@H]1c1cc(OC)c(OC)c(OC)c1)OCO3` [PODOPHYLLIC ALDEHYDE] here?
Answer: The IC50 was 230 nM.

Question: Which results are given for `CCCCCCNC(=O)C1=Cc2cc3c(cc2[C@@H](c2cc(OC)c(OC)c(OC)c2)[C@@H]1C(=O)OC)OCO3`?
Answer: IC50 (P388): 1900 nM; IC50 (A549): 1900 nM; IC50 (HT-29): 1900 nM

Question: With `COC(=O)C1=Cc2cc3c(cc2[C@@H](c2cc(OC)c(OC)c(OC)c2)[C@@H]1C(=O)OC)OCO3` as the compound, how does the IC50 [1] read?
Answer: Its IC50 is 5100 nM.

Question: And the IC50 (P388)?
Answer: Its IC50 is 5100 nM.

Question: And the IC50 (A549)?
Answer: Its IC50 is 5100 nM.

Question: And the IC50 (HT-29)?
Answer: Its IC50 is 5100 nM.

— ChEMBL document CHEMBL1146355, “Synthesis and cytotoxic evaluation of C-9 oxidized podophyllotoxin derivatives” (Bioorg Med Chem, 2007)
